Results from ChEMBL document CHEMBL1130262, “Peptidomimetic inhibitors of the human cytomegalovirus protease” (J Med Chem, 1997).

Legend:
Cathepsin B = Cathepsin B (Homo sapiens, UniProt P07858); assay: Activity against serine protease human liver Cathepsin B (cat-B )
Procedure, shortened: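 Human liver cathepsin B, 5 nM, with the stock enzyme activated in 20 mM TCEP before use. Inhibitor at 300–0.06 μM, preincubated 1 h at 30 °C. Then 30 μM Z-FR-pNA added, hydrolysis to ~30% conversion, pNA absorbance read.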

Neutrophil elastase = target: T1, Neutrophil elastase (Homo sapiens, UniProt P08246); assay: Binding affinity for human leukocyte elastase(HLE) serine protease
T1 sequence (P08246 whole entry): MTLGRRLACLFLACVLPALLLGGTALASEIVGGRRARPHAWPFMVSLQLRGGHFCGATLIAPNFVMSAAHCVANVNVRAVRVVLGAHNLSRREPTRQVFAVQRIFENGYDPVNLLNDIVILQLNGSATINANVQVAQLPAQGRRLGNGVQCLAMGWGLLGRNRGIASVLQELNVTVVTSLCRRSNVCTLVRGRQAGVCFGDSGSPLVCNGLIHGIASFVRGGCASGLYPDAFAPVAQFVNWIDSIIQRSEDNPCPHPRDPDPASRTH
Procedure, shortened: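 Human leukocyte elastase at 8 nM with 133 μM Succ-AAV-pNA. Inhibitor at 300–0.06 μM, preincubated with enzyme 1 h at 30 °C. Substrate hydrolysis run to ~30% conversion and read by absorbance.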

Chymotrypsinogen A = Chymotrypsinogen A (Bos taurus, UniProt P00766); assay: Activity against serine protease bovine pancreatic Alpha-Chymotrypsinogen (BPC)
Procedure, shortened: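 Colorimetric assay with bovine pancreatic α-chymotrypsin ([…], as printed) and 100 μM Succ-AAPF-pNA. Inhibitor at 300–0.06 μM, preincubated with enzyme 1 h at 30 °C. Substrate then added and hydrolysis run to ~30% conversion, read as pNA absorbance.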

| IC50 (Cathepsin B) [µM] | IC50 (Neutrophil elastase) [µM] | IC50 (Chymotrypsinogen A) [µM] | Structure (SMILES) |
| --- | --- | --- | --- |
| > 300 | > 300 | 14 | CC(NC(=O)[C@H](CC(=O)N(C)C)NC(=O)[C@@H](NC(=O)CC(C)(C)C)C(C)(C)C)C(=O)C(F)(F)C(F)(F)F (stereo partly specified) |
| 225 | > 300 | > 300 | Cc1ccc2nc(C(=O)C(C)NC(=O)[C@H](CC(=O)N(C)C)NC(=O)[C@@H](NC(=O)CC(C)(C)C)C(C)(C)C)oc2c1 (stereo partly specified) |
| > 300 | > 300 | > 300 | Cc1ccc2oc(C(=O)C(C)NC(=O)[C@H](CC(=O)N(C)C)NC(=O)[C@@H](NC(=O)CC(C)(C)C)C(C)(C)C)nc2c1 (stereo partly specified) |
| > 300 | 183 | > 300 | CC(NC(=O)[C@H](CC(=O)N(C)C)NC(=O)[C@@H](NC(=O)CC(C)(C)C)C(C)(C)C)C(=O)c1nc2ccccc2o1 (stereo partly specified) |
| > 300 | > 300 | > 75 | CN(C)C(=O)C[C@H](NC(=O)[C@@H](NC(=O)CC(C)(C)C)C(C)(C)C)C(=O)N[C@H]1CN(OCc2ccccc2)C1=O |
| > 300 | > 300 | > 300 | CC(NC(=O)[C@H](CC(=O)N(C)C)NC(=O)[C@@H](NC(=O)CC(C)(C)C)C(C)(C)C)C(=O)C(=O)NCc1ccccc1 (stereo partly specified) |
| > 300 | > 300 | > 300 | C[C@H](NC(=O)[C@H](CC(=O)N(C)C)NC(=O)[C@@H](NC(=O)CC(C)(C)C)C(C)(C)C)C(=O)C(F)(F)F |
| > 300 | > 300 | > 300 | C[C@H](NC(=O)[C@H](CC(=O)N(C)C)NC(=O)[C@@H](NC(=O)CC(C)(C)C)C(C)(C)C)C(=O)C(F)(F)C(=O)NCc1ccccc1 |
| > 300 | > 300 | > 300 | Cc1cccc2nc(C(=O)C(C)NC(=O)[C@H](CC(=O)N(C)C)NC(=O)[C@@H](NC(=O)CC(C)(C)C)C(C)(C)C)oc12 (stereo partly specified) |
| > 300 | > 300 | > 300 | Cc1cccc2oc(C(=O)C(C)NC(=O)[C@H](CC(=O)N(C)C)NC(=O)[C@@H](NC(=O)CC(C)(C)C)C(C)(C)C)nc12 (stereo partly specified) |
| 19 | > 300 | > 300 | CC(NC(=O)[C@H](CC(=O)N(C)C)NC(=O)[C@@H](NC(=O)CC(C)(C)C)C(C)(C)C)C(=O)c1nc2ccccc2s1 (stereo partly specified) |
| 59 | > 300 | > 300 | CC(NC(=O)[C@H](CC(=O)N(C)C)NC(=O)[C@@H](NC(=O)CC(C)(C)C)C(C)(C)C)C(=O)c1nc2ncccc2o1 (stereo partly specified) |
